According to ChEMBL document CHEMBL5034013, “Discovery of VNRX-7145 (VNRX-5236 Etzadroxil): An Orally Bioavailable β-Lactamase Inhibitor for Enterobacterales Expressing Ambler Class A, C, and D Enzymes” (J Med Chem, 2021):

Key:
[1] = Oral bioavailability in rat at 10 mg/kg administered as cassette dose measured by UPLC-MS/MS; assay type: ADME, organism-based; details: in vivo, 10 mg/kg, in the assay text read “measured” for “administered as cassette dose measured”
Outline: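 Ester prodrugs are given to rats by oral gavage, some as a cassette with another ester. F is the percent absolute oral bioavailability of the parent, corrected for the MW difference between prodrug and parent.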

[2] = Oral bioavailability in mouse at 5 mg/kg administered as cassette dose measured by UPLC-MS/MS analysis; assay type: ADME, organism-based; details: in vivo
Outline: (§1)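 Ester prodrugs are dosed orally. F is the percent absolute oral bioavailability of the parent boronate, corrected for the molecular-weight difference between prodrug and parent.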

[3] = Oral bioavailability in dog at 10 mg/kg administered as cassette dose measured by UPLC-MS/MS analysis; assay type: ADME, organism-based, Canis lupus familiaris; details: in vivo; outline: as §1
[4] = Oral bioavailability in monkey at 10 mg/kg administered as cassette dose measured by UPLC-MS/MS analysis; assay type: ADME, organism-based, Macaca mulatta; details: rhesus monkey, in vivo; outline: as §1
[5] = test system: Escherichia coli; test: Antibacterial activity against Escherichia coli expressing CTX-M-15/TEM-1 assessed as concentration required to restore ceftibuten activity incubated for 16 to 20 hrs in presence of 1 ug/ml ceftibuten by broth microdilution method; assay type: functional; details: time 16-20 hrs
[6] = test system: Klebsiella pneumoniae; test: Antibacterial activity against Klebsiella pneumoniae expressing SHV-12/TEM-1 assessed as concentration required to restore ceftibuten activity incubated for 16 to 20 hrs in presence of 1 ug/ml ceftibuten by broth microdilution method; assay type: functional; details: time 16-20 hrs
[7] = test system: Escherichia coli; test: Antibacterial activity against Escherichia coli 786978 expressing KPC assessed as concentration required to restore ceftibuten activity incubated for 16 to 20 hrs in presence of 1 ug/ml ceftibuten by broth microdilution method; assay type: functional; details: time 16-20 hrs
[8] = test system: Klebsiella pneumoniae; test: Antibacterial activity against Klebsiella pneumoniae 156309 expressing SHV-11/TEM-1/KPC-2 assessed as concentration required to restore ceftibuten activity incubated for 16 to 20 hrs in presence of 1 ug/ml ceftibuten by broth microdilution method; assay type: functional; details: time 16-20 hrs
[9] = test system: Escherichia coli; test: Antibacterial activity against Escherichia coli J53 expressing SHV-5/TEM-1/AmpC assessed as concentration required to restore ceftibuten activity incubated for 16 to 20 hrs in presence of 1 ug/ml ceftibuten by broth microdilution method; assay type: functional; details: time 16-20 hrs
[10] = test system: Klebsiella pneumoniae; test: Antibacterial activity against Klebsiella pneumoniae 196477 expressing AmpC/CMY-2/TEM-1/CTX-M-15 assessed as concentration required to restore ceftibuten activity incubated for 16 to 20 hrs in presence of 1 ug/ml ceftibuten by broth microdilution method; assay type: functional; details: time 16-20 hrs
[11] = test system: Escherichia coli; test: Antibacterial activity against Escherichia coli 664507 expressing OXA-48 assessed as concentration required to restore ceftibuten activity incubated for 16 to 20 hrs in presence of 1 ug/ml ceftibuten by broth microdilution method; assay type: functional; details: time 16-20 hrs
Outline: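 Tested against a 25-strain challenge panel of clinical E. coli and K. pneumoniae isolates carrying ESBL (n = 5), KPC (n = 11), class C (n = 4) or OXA-48 (n = 5) β-lactamases. Ceftibuten was held at 1 μg/mL while the BLI concentration varied. The read-out was the BLI concentration that rescued ceftibuten activity.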

[12] = test system: Klebsiella pneumoniae; test: Antibacterial activity against Klebsiella pneumoniae expressing OXA-48 assessed as concentration required to restore ceftibuten activity incubated for 16 to 20 hrs in presence of 1 ug/ml ceftibuten by broth microdilution method; assay type: functional; details: time 16-20 hrs
[13] = test system: Escherichia coli; test: (§2) In vivo antibacterial activity against Escherichia coli expressing TEM-1/CTX-M-15 infected in C3H/HeJ mouse assessed as log10 reduction in CFU in kidney at 1 to 300 mg/kg, sc administered every 12 hrs for 3 days starting from 4 days post infection and measured at 7 days post infection (reference value: 6.7 log10CFU); assay type: functional; details: dose 1-300 mg/kg; time 3 day
[14] = test system: Escherichia coli; test: as §2, with “bladder” for “kidney”, “5.8” for “6.7”; assay type: functional; details: dose 1-300 mg/kg; time 3 day
[15] = test system: Escherichia coli; test: as §2, with “urine” for “kidney”; assay type: functional; details: dose 1-300 mg/kg; time 3 day

| Structure (SMILES) | bioavailability [1] [%] | bioavailability [2] [%] | bioavailability [3] [%] | bioavailability [4] [%] | Activity [5] [µg/mL] | Activity [6] [µg/mL] | Activity [7] [µg/mL] | Activity [8] [µg/mL] | Activity [9] [µg/mL] | Activity [10] [µg/mL] | Activity [11] [µg/mL] | Activity [12] [µg/mL] | Activity [13] [log10CFU/ml] | Activity [14] [log10CFU/ml] | Activity [15] [log10CFU/ml] |
| --- | --- | --- | --- | --- | --- | --- | --- | --- | --- | --- | --- | --- | --- | --- | --- |
| CCC(=O)N[C@H]1Cc2cccc(C(=O)OCOC(=O)C(C)(C)C)c2OB1O | 99 | 42 | 42 | 52 | – | – | – | – | – | – | – | – | – | – | – |
| Nc1nc(/C(=C/CC(=O)O)C(=O)N[C@@H]2C(=O)N3C(C(=O)O)=CCS[C@H]23)cs1 [CEFTIBUTEN] | – | – | – | – | 128 | 32 | 8 | 256 | 256 | 4 | 128 | 256 | 2 | 2 | 2 |
